# Measured values as given in ChEMBL document CHEMBL1649124, “Genetic variability among ampC genes from acinetobacter genomic species 3” (Antimicrob Agents Chemother, 2009).
# Assays:
# Acinetobacter pittii [1] = assay: Antibacterial activity against Acinetobacter genomosp. 3 isolate 14 by Etest method; type: functional
# Summary of the method: (§1)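 MICs for AG3 clinical isolates were read by Etest following the manufacturer's instructions. Isolates were stored at –80°C in 10% Brucella glycerol broth before testing.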
# Acinetobacter pittii [2] = assay: Antibacterial activity against Acinetobacter genomosp. 3 isolate 20 by Etest method; type: functional; summary of the method: as §1
# Acinetobacter pittii [3] = assay: Antibacterial activity against Acinetobacter genomosp. 3 isolate 21 by Etest method; type: functional; summary of the method: as §1
# Acinetobacter pittii [4] = assay: Antibacterial activity against Acinetobacter genomosp. 3 isolate 52 by Etest method; type: functional; summary of the method: as §1
# Acinetobacter pittii [5] = assay: Antibacterial activity against Acinetobacter genomosp. 3 isolate 56 by Etest method; type: functional; summary of the method: as §1
# Acinetobacter pittii [6] = assay: Antibacterial activity against Acinetobacter genomosp. 3 isolate 60 by Etest method; type: functional; summary of the method: as §1
# Acinetobacter pittii [7] = assay: Antibacterial activity against Acinetobacter genomosp. 3 isolate 65 by Etest method; type: functional; summary of the method: as §1
# Acinetobacter pittii [8] = assay: Antibacterial activity against Acinetobacter genomosp. 3 isolate 67 by Etest method; type: functional; summary of the method: as §1
# Escherichia coli [9] = assay: Antibacterial activity against Escherichia coli DH5alpha by Etest method; type: functional
# Summary of the method: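 E. coli DH5α host strain, grown at 37°C in LB medium. MICs of β-lactams determined by Etest following the manufacturer's instructions.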
# Acinetobacter pittii [10] = assay: Antibacterial activity against Acinetobacter genomosp. 3 isolate 69 by Etest method; type: functional; summary of the method: as §1
# Acinetobacter pittii [11] = assay: Antibacterial activity against Acinetobacter genomosp. 3 isolate 90 by Etest method; type: functional; summary of the method: as §1
# Acinetobacter pittii [12] = assay: Antibacterial activity against Acinetobacter genomosp. 3 isolate 103 by Etest method; type: functional; summary of the method: as §1
# Acinetobacter pittii [13] = assay: Antibacterial activity against Acinetobacter genomosp. 3 isolate 109 by Etest method; type: functional; summary of the method: as §1
# Acinetobacter pittii [14] = assay: Antibacterial activity against Acinetobacter genomosp. 3 isolate 128 by Etest method; type: functional; summary of the method: as §1
# Acinetobacter pittii [15] = assay: Antibacterial activity against Acinetobacter genomosp. 3 isolate 195 by Etest method; type: functional; summary of the method: as §1
# Acinetobacter pittii [16] = assay: Antibacterial activity against Acinetobacter genomosp. 3 isolate 243 by Etest method; type: functional; summary of the method: as §1
# Escherichia coli [17] = assay: Antibacterial activity against Escherichia coli DH5alpha carrying ampC gene of Acinetobacter genomosp. 3 isolate 14 by Etest method; type: functional
# Summary of the method: (§2)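 E. coli DH5α expressing the AG3 isolate ampC gene, PCR-amplified (high-fidelity system, 28 cycles) and cloned into BamHI/HindIII sites of pBGS18 (kanamycin marker) under the CTX-M-14 β-lactamase promoter. Grown at 37°C in LB, with kanamycin 50 µg/ml when needed. β-Lactam MICs determined by Etest per the manufacturer's instructions.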
# Escherichia coli [18] = assay: Antibacterial activity against Escherichia coli DH5alpha carrying ampC gene of Acinetobacter genomosp. 3 isolate 20 by Etest method; type: functional; summary of the method: as §2
# Escherichia coli [19] = assay: Antibacterial activity against Escherichia coli DH5alpha carrying ampC gene of Acinetobacter genomosp. 3 isolate 56 by Etest method; type: functional; summary of the method: as §2
# Escherichia coli [20] = assay: Antibacterial activity against Escherichia coli DH5alpha carrying ampC gene of Acinetobacter genomosp. 3 isolate 65 by Etest method; type: functional; summary of the method: as §2
# Escherichia coli [21] = assay: Antibacterial activity against Escherichia coli DH5alpha carrying ampC gene of Acinetobacter genomosp. 3 isolate 69 by Etest method; type: functional; summary of the method: as §2
# Escherichia coli [22] = assay: Antibacterial activity against Escherichia coli DH5alpha carrying ampC gene of Acinetobacter genomosp. 3 isolate 103 by Etest method; type: functional; summary of the method: as §2
# Escherichia coli [23] = assay: Antibacterial activity against Escherichia coli DH5alpha carrying ampC gene of Acinetobacter genomosp. 3 isolate 109 by Etest method; type: functional; summary of the method: as §2
# Escherichia coli [24] = assay: Antibacterial activity against Escherichia coli DH5alpha carrying ampC gene of Acinetobacter genomosp. 3 isolate 195 by Etest method; type: functional; summary of the method: as §2
# [25] = test system: CC(=O)OCC1=C(C(=O)O)N2C(=O)[C@@H](NC(=O)Cc3cccs3)[C@H]2SC1; assay: (§3) Activity of Acinetobacter genomosp. 3 isolate 65 ADC-14; details: Acinetobacter pittii
# Summary of the method: (§4)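 AmpC genes from AG3 clinical isolates were cloned into pGEX-6P-1 and expressed as GST fusions. The mature enzyme was purified free of GST, giving a 43 kDa SDS-PAGE band of 95% purity. Kinetics were read spectrophotometrically at 25°C in PBS with 20 mg/liter BSA, three repeats. For poor substrates, Km was taken as Ki in competitive assays with Centa as reporter substrate. Vmax came from the Michaelis-Menten equation at six times Km antibiotic.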
# [26] = test system: CC(C)(O/N=C(\C(=O)N[C@@H]1C(=O)N2C(C(=O)[O-])=C(C[n+]3ccccc3)CS[C@H]12)c1csc(N)n1)C(=O)O; assay: as §3; details: Acinetobacter pittii; summary of the method: as §4
# [27] = test system: CO/N=C(\C(=O)N[C@@H]1C(=O)N2C(C(=O)O)=C(COC(C)=O)CS[C@H]12)c1csc(N)n1; assay: as §3; details: Acinetobacter pittii; summary of the method: as §4
# [28] = test system: CO/N=C(\C(=O)N[C@@H]1C(=O)N2C(C(=O)O)=C(COC(N)=O)CS[C@H]12)c1ccco1; assay: as §3; details: Acinetobacter pittii; summary of the method: as §4
# [29] = test system: CO[C@@]1(NC(=O)Cc2cccs2)C(=O)N2C(C(=O)O)=C(COC(N)=O)CS[C@@H]21; assay: as §3; details: Acinetobacter pittii; summary of the method: as §4
# [30] = test system: C[C@H]1[C@H](NC(=O)/C(=N\OC(C)(C)C(=O)O)c2csc(N)n2)C(=O)N1S(=O)(=O)O; assay: as §3; details: Acinetobacter pittii; summary of the method: as §4
# [31] = test system: CC(=O)OCC1=C(C(=O)O)N2C(=O)[C@@H](NC(=O)Cc3cccs3)[C@H]2SC1; assay: (§5) Ratio of Kcat to Km for Acinetobacter genomosp. 3 isolate 65 ADC-14; details: Acinetobacter pittii; summary of the method: as §4
# [32] = test system: CC(C)(O/N=C(\C(=O)N[C@@H]1C(=O)N2C(C(=O)[O-])=C(C[n+]3ccccc3)CS[C@H]12)c1csc(N)n1)C(=O)O; assay: as §5; details: Acinetobacter pittii; summary of the method: as §4
# [33] = test system: CO/N=C(\C(=O)N[C@@H]1C(=O)N2C(C(=O)O)=C(COC(C)=O)CS[C@H]12)c1csc(N)n1; assay: as §5; details: Acinetobacter pittii; summary of the method: as §4
# [34] = test system: CO/N=C(\C(=O)N[C@@H]1C(=O)N2C(C(=O)O)=C(COC(N)=O)CS[C@H]12)c1ccco1; assay: as §5; details: Acinetobacter pittii; summary of the method: as §4
# [35] = test system: CO[C@@]1(NC(=O)Cc2cccs2)C(=O)N2C(C(=O)O)=C(COC(N)=O)CS[C@@H]21; assay: as §5; details: Acinetobacter pittii; summary of the method: as §4
Molecule,MIC (Acinetobacter pittii [1]),MIC (Acinetobacter pittii [2]),MIC (Acinetobacter pittii [3]),MIC (Acinetobacter pittii [4]),MIC (Acinetobacter pittii [5]),MIC (Acinetobacter pittii [6]),MIC (Acinetobacter pittii [7]),MIC (Acinetobacter pittii [8]),MIC (Escherichia coli [9]),MIC (Acinetobacter pittii [10]),MIC (Acinetobacter pittii [11]),MIC (Acinetobacter pittii [12]),MIC (Acinetobacter pittii [13]),MIC (Acinetobacter pittii [14]),MIC (Acinetobacter pittii [15]),MIC (Acinetobacter pittii [16]),MIC (Escherichia coli [17]),MIC (Escherichia coli [18]),MIC (Escherichia coli [19]),MIC (Escherichia coli [20]),also measured
CC(C)(O/N=C(\C(=O)N[C@@H]1C(=O)N2C(C(=O)[O-])=C(C[n+]3ccccc3)CS[C@H]12)c1csc(N)n1)C(=O)O [CEFTAZIDIME],3 µg/mL,4 µg/mL,6 µg/mL,3 µg/mL,1.5 µg/mL,3 µg/mL,4 µg/mL,3 µg/mL,0.19 µg/mL,4 µg/mL,6 µg/mL,4 µg/mL,3 µg/mL,3 µg/mL,4 µg/mL,4 µg/mL,0.38 µg/mL,0.75 µg/mL,0.25 µg/mL,0.25 µg/mL,MIC (Escherichia coli [21]): 0.19 µg/mL; MIC (Escherichia coli [22]): 0.5 µg/mL; MIC (Escherichia coli [23]): 0.19 µg/mL; MIC (Escherichia coli [24]): 0.5 µg/mL
CO/N=C(\C(=O)N[C@@H]1C(=O)N2C(C(=O)O)=C(COC(N)=O)CS[C@H]12)c1ccco1 [CEFUROXIME],32 µg/mL,48 µg/mL,48 µg/mL,32 µg/mL,16 µg/mL,64 µg/mL,24 µg/mL,48 µg/mL,1.5 µg/mL,32 µg/mL,16 µg/mL,48 µg/mL,32 µg/mL,32 µg/mL,64 µg/mL,32 µg/mL,64 µg/mL,96 µg/mL,48 µg/mL,4 µg/mL,MIC (Escherichia coli [21]): 32 µg/mL; MIC (Escherichia coli [22]): 64 µg/mL; MIC (Escherichia coli [23]): 32 µg/mL; MIC (Escherichia coli [24]): 48 µg/mL
Cc1onc(-c2ccccc2Cl)c1C(=O)N[C@@H]1C(=O)N2[C@@H]1SC(C)(C)[C@@H]2C(=O)O [CLOXACILLIN],2050 µg/mL,1020 µg/mL,512 µg/mL,1020 µg/mL,512 µg/mL,1020 µg/mL,1020 µg/mL,1880 µg/mL,,> 2050 µg/mL,512 µg/mL,1020 µg/mL,2050 µg/mL,2050 µg/mL,1020 µg/mL,2050 µg/mL,,,,,
C[C@@H](O)[C@H]1C(=O)N2C(C(=O)O)=C(SCCNC=N)C[C@H]12 [IMIPENEM ANHYDROUS],0.25 µg/mL,1 µg/mL,0.38 µg/mL,0.25 µg/mL,0.19 µg/mL,0.25 µg/mL,0.19 µg/mL,0.19 µg/mL,0.125 µg/mL,0.25 µg/mL,0.38 µg/mL,0.75 µg/mL,0.19 µg/mL,0.12 µg/mL,0.19 µg/mL,0.19 µg/mL,0.125 µg/mL,0.023 µg/mL,0.19 µg/mL,0.19 µg/mL,MIC (Escherichia coli [21]): 0.19 µg/mL; MIC (Escherichia coli [22]): 0.125 µg/mL; MIC (Escherichia coli [23]): 0.12 µg/mL
CCN1CCN(C(=O)N[C@@H](C(=O)N[C@@H]2C(=O)N3[C@@H]2SC(C)(C)[C@@H]3C(=O)O)c2ccccc2)C(=O)C1=O [PIPERACILLIN],16 µg/mL,24 µg/mL,24 µg/mL,12 µg/mL,12 µg/mL,24 µg/mL,16 µg/mL,16 µg/mL,0.38 µg/mL,16 µg/mL,12 µg/mL,24 µg/mL,16 µg/mL,12 µg/mL,24 µg/mL,32 µg/mL,4 µg/mL,4 µg/mL,3 µg/mL,4 µg/mL,MIC (Escherichia coli [21]): 3 µg/mL; MIC (Escherichia coli [22]): 4 µg/mL; MIC (Escherichia coli [23]): 4 µg/mL; MIC (Escherichia coli [24]): 4 µg/mL
ADC-14 protein (Acinetobacter genomosp. 3) (from UniProt Q0VTR6),,,,,,,,,,,,,,,,,,,,,Km [25]: 6.73 µM; kcat [25]: 56.5 s⁻¹; Km [26]: 26.1 µM; kcat [26]: 0.01 s⁻¹; Km [27]: 0.08 µM; kcat [27]: 0.004 s⁻¹; Km [28]: 0.02 µM; kcat [28]: 0.01 s⁻¹; Km [29]: 0.02 µM; kcat [29]: 0.02 s⁻¹; Km [30]: 6.01 µM; kcat/Km [31]: 8400 mM⁻¹ s⁻¹; kcat/Km [32]: 0.38 mM⁻¹ s⁻¹; kcat/Km [33]: 48.2 mM⁻¹ s⁻¹; kcat/Km [34]: 529 mM⁻¹ s⁻¹; kcat/Km [35]: 941 mM⁻¹ s⁻¹
